Reference: ChEMBL document CHEMBL2321760, “Design, synthesis, and biological evaluation of a series of benzo[de][1,7]naphthyridin-7(8H)-ones bearing a functionalized longer chain appendage as novel PARP1 inhibitors” (J Med Chem, 2013)
Active and inactive are the calls of the source. The rule behind the calls is not given here.

Experiments:
[1] = biological target: Poly [ADP-ribose] polymerase 1 (Homo sapiens, UniProt P09874); assay: Inhibition of human recombinant PARP1 after 1 hr by ELISA
[2] = Cytotoxicity against Chinese hamster V79 cells expressing wild type BRCA2 assessed as growth inhibition; type: cell-based, Cricetulus griseus
Method in brief: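 V79 (wild-type Chinese hamster lung fibroblasts) grown in RPMI-1640 with 10% FBS, 37 °C, 5% CO2. Six concentrations per test. CC50 is the concentration reducing proliferation and growth by 50%, calculated by Logit method from at least three independent tests.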

[3] = Cytotoxicity against Chinese hamster BRCA2-deficient VC8 cells assessed as growth inhibition; type: cell-based; details: Cricetulus griseus, V-C8
Method in brief: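 V-C8 (BRCA2-deficient Chinese hamster lung fibroblasts) grown in F12 with 10% FBS, 37 °C, 5% CO2. Six concentrations per test. CC50 is the concentration reducing proliferation and growth by 50%, calculated by Logit method from at least three independent tests.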

PARP 1, 2 and 3 = PARP 1, 2 and 3 (Homo sapiens, UniProt P09874+Q9Y6F1+Q9UGN5); assay: Inhibition of PARP1/PARP2 in human SKOV3 cells assessed as reduction in H2O2-induced PARylation incubated for 4 hrs prior to H2O2 treatment; type: cell-based; details: sk-ov-3
[4] = Tmax in rat at 20 mg/kg, po; type: ADME, organism-based; parameters: dose 20 mg/kg, route oral; details: in vivo
Method in brief: (§1)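 Rat oral PK, 20 mg/kg po. Vehicle DMSO, Tween 80, normal saline. Cmax, Tmax, AUC0-∞ and oral bioavailability F taken from plasma concentration-time curves. Values are the average of three runs.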

[5] = Ratio of AZD2281 CC50 to compound CC50 for human BRCA1-deficient MDA-MB-436 cells; type: ADME
SK-OV-3 [6] = assay: Potentiation of temozolomide-induced cytotoxicity in human SKOV3 cells assessed as reduction in temozolomide IC50 at 1 uM after 7 days by sulforhodamine B assay; type: functional
Method in brief: (§2)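 SKOV3 cells in DMEM with 10% FBS were given gradient concentrations of temozolomide, alone or with compound at 0.5 or 1.0 µM, for 7 days. Cytotoxicity read by sulforhodamine B. Temozolomide IC50 reported as mean ± SD, n=3.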

Rattus norvegicus [7] = assay: (§3) AUC (0 to infinity) in rat at 20 mg/kg, po; type: ADME, organism-based, Plasma; parameters: time infinity, dose 20 mg/kg, route oral; details: in vivo; method in brief: as §1
[8] = Cytotoxicity against human BRCA1-deficient MDA-MB-436 cells assessed as growth inhibition; type: cell-based
Method in brief: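 Proliferation assay in BRCA1-mutant human breast cancer MDA-MB-436 cells. Six concentrations per test. CC50 calculated by Logit method from at least three independent tests.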

[9] = Cmax in rat at 20 mg/kg, po; type: ADME, organism-based; parameters: dose 20 mg/kg, route oral; details: in vivo; method in brief: as §1
SK-OV-3 [10] = assay: Potentiation of temozolomide-induced cytotoxicity in human SKOV3 cells assessed as reduction in temozolomide IC50 at 0.5 uM after 7 days by sulforhodamine B assay; type: functional; method in brief: as §2
hERG (KCNH2) = hERG (KCNH2) (Homo sapiens, UniProt Q12809); assay: Inhibition of human ERG at 5 uM relative to control
hERG (KCNH2), sequence (Q12809 whole entry): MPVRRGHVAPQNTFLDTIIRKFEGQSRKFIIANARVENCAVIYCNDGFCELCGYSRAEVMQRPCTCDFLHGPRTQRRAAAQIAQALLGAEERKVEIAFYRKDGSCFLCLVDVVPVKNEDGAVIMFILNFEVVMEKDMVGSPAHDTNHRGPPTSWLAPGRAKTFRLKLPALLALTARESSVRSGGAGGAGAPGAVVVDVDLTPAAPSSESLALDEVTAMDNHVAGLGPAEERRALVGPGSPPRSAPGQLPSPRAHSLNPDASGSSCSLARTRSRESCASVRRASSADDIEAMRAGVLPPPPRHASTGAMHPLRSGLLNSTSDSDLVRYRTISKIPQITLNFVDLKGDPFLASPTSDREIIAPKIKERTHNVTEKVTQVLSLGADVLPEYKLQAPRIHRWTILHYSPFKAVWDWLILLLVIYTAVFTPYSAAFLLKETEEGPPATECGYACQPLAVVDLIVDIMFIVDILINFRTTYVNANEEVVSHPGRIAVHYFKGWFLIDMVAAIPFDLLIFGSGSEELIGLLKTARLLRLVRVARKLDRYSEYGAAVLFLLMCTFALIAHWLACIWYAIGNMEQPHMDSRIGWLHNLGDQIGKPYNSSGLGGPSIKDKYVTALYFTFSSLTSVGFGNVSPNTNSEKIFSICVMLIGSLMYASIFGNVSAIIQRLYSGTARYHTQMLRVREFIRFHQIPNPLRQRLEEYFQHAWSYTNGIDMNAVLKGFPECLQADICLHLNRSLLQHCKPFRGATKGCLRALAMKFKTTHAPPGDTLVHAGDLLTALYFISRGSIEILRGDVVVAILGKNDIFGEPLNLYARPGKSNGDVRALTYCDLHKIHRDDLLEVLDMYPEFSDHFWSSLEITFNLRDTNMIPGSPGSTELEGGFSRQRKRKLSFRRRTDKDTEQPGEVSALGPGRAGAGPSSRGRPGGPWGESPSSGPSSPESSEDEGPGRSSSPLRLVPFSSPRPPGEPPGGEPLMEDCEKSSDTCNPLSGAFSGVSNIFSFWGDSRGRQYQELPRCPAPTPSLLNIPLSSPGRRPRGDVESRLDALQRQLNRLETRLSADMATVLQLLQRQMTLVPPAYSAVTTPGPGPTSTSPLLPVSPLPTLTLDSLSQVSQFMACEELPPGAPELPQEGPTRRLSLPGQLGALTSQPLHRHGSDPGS

[11] = Volume of distribution at steady state in rat at 10 mg/kg, iv; type: ADME, organism-based; parameters: dose 10 mg/kg, route intravenous; details: in vivo, read-out: Vdss
Method in brief: (§4)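 Rat intravenous PK, 10 mg/kg iv. Vehicle DMSO, Tween 80, normal saline. Clearance, Vss and half-life derived from plasma concentration-time data. Values are the average of three runs.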

[12] = Ratio of AZD2281 CC50 to compound CC50 for Chinese hamster BRCA2-deficient VC8 cells; type: ADME, cell-based, Cricetulus griseus
Rattus norvegicus [13] = assay: (§5) Clearance in rat at 10 mg/kg, iv; type: ADME, organism-based; parameters: dose 10 mg/kg, route intravenous; details: in vivo; method in brief: as §4
Rattus norvegicus [14] = assay: (§6) Oral bioavailability in rat at 20 mg/kg; type: ADME, organism-based; details: in vivo; method in brief: as §1
[15] = biological target: Poly [ADP-ribose] polymerase 1 (Cricetulus griseus) (UniProt Q9R152); assay: Inhibition of PARP1 in Chinese hamster BRCA2-deficient VC8 cells assessed as impairment of cell cycle progression at 0.5 uM after 24 hrs by propidium iodide staining-based FACS flow cytometric analysis
Poly [ADP-ribose] polymerase 1 (Cricetulus griseus), sequence (Q9R152 whole entry): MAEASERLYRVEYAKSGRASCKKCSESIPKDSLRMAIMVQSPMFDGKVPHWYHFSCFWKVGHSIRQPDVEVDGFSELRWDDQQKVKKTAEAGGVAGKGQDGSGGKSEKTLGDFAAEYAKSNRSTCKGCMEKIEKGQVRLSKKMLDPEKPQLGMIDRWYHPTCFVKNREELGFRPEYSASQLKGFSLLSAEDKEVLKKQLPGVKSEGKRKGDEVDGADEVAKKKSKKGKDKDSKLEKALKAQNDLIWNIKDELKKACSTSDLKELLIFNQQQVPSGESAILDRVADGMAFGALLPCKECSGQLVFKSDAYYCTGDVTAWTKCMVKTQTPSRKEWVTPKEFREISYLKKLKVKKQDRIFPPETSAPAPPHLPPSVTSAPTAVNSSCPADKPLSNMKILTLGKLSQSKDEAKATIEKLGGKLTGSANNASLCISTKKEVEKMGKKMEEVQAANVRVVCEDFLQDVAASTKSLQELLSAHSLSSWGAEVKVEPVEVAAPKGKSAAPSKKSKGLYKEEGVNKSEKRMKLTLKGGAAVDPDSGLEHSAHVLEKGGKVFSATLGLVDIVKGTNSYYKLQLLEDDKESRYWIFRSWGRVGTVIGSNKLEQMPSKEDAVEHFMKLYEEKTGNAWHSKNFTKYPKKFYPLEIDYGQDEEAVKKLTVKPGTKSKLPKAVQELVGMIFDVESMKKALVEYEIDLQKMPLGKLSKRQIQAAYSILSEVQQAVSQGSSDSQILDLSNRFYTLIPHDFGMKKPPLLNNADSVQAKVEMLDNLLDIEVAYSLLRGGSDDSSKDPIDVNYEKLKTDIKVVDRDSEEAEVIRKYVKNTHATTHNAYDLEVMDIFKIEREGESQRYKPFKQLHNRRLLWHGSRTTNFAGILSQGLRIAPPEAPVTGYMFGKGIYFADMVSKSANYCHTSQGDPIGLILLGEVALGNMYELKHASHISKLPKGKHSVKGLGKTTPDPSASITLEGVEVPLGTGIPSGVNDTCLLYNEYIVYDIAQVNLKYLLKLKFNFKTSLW
Method in brief: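 BRCA2-deficient V-C8 cells treated with compound at 0.5 µM, 37 °C, 24 h. Cells then harvested, fixed and stained with 10 µg/mL propidium iodide. Cell-cycle distribution read by flow cytometry, at least 10,000 events per sample.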

[16] = Half life in rat at 10 mg/kg, iv; type: ADME, organism-based; parameters: dose 10 mg/kg, route intravenous; details: in vivo; method in brief: as §4
[17] = Ratio of CC50 for Chinese hamster BRCA2-deficient VC8 cells to IC50 for human recombinant PARP1
[18] = as §3; type: ADME, organism-based, Plasma; parameters: time infinity, dose 20 mg/kg, route oral; details: plasma; method in brief: as §1
[19] = as §5; type: ADME, organism-based; parameters: dose 10 mg/kg, route intravenous; details: in vivo; method in brief: as §4
[20] = as §6; type: ADME, organism-based; details: in vivo; method in brief: as §1

Poly [ADP-ribose] polymerase 1, sequence (P09874 whole entry): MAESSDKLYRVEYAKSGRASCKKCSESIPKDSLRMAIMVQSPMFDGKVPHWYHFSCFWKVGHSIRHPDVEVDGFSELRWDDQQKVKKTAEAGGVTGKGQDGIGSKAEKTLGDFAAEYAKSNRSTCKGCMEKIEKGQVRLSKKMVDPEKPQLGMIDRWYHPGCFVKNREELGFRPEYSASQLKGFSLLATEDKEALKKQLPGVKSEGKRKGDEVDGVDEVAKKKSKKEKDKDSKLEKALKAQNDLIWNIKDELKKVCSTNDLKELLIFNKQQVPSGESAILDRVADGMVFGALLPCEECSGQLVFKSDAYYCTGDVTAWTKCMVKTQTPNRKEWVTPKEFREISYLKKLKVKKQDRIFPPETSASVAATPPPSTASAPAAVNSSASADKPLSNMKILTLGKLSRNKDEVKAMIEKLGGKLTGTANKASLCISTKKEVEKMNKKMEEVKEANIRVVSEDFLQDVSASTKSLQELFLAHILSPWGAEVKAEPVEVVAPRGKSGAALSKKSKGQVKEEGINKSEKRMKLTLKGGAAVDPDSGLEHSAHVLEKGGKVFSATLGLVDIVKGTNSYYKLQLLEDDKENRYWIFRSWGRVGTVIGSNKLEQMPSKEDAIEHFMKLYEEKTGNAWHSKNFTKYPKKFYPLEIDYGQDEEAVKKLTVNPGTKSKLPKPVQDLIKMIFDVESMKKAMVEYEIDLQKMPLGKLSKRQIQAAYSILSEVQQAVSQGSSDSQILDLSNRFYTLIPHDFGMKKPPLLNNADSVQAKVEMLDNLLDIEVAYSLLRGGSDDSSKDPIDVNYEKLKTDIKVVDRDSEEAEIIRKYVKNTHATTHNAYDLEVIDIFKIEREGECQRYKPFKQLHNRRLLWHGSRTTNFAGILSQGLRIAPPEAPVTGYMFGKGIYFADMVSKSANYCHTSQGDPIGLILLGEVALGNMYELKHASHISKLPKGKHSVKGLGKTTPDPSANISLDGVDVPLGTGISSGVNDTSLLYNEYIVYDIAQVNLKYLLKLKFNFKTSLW

Row | SMILES | IC50 [1] [nM] | CC50 [2] [nM] | CC50 [3] [nM] | further results
1 | C[C@H](NC(=O)CN1CCc2cccc3c2C1CNC3=O)C(=O)N1CC=C(c2ccc(F)cc2)CC1 (stereo partly drawn) | 19 | – | – | –
2 | Cc1c(Cc2ccc(F)c(C(=O)N3CCc4cccc5c4C3CNC5=O)c2)n[nH]c(=O)c1C (stereo not drawn) | 36 | > 10000 | > 1000 | –
3 | COc1ccc(N2CCN(C(=O)CNC(=O)CN3CCc4cccc5c4C3CNC5=O)CC2)cc1 (stereo not drawn) | 300 | – | – | –
4 | O=C1CC2c3c(cccc31)CCN2C(=O)c1cc(Cc2n[nH]c(=O)c3ccccc23)ccc1F (stereo not drawn) | 3.46 | > 10000 | 4.53 | IC50 (PARP 1, 2 and 3): 0.49 nM; Tmax [4]: 26.4 min; Ratio [5]: 160; fold change (FC) (SK-OV-3 [6]): 22.2; AUC (Rattus norvegicus [7]): 980 ng·h/mL; CC50 [8]: < 0.26 nM; Cmax [9]: 116 ng/mL; fold change (FC) (SK-OV-3 [10]): 19.5; inhibition at 5 µM (hERG (KCNH2)): 34%; Vd [11]: 4.56 L/kg; Ratio [12]: 40; CL (Rattus norvegicus [13]): 128 mL/min/kg; F (Rattus norvegicus [14]): 10%; inhibition [15]: Active; half-life [16]: 66.6 min
5 | C[C@@H](NC(=O)CN1CCc2cccc3c2C1CNC3=O)C(=O)N1CC=C(c2ccc(F)cc2)CC1 (stereo partly drawn) | 210 | – | – | –
6 | O=C(N[C@@H]1C[C@H](O)c2ccccc21)c1cc(Cc2n[nH]c(=O)c3ccccc23)ccc1F (relative stereo) | 4.81 | 1490 | 418 | CC50 [8]: 4520 nM
7 | O=C(NC1CNC(=O)c2ccccc21)c1cc(Cc2n[nH]c(=O)c3ccccc23)ccc1F (stereo not drawn) | 86.3 | > 10000 | > 10000 | –
8 | O=C1NCC2c3c(cccc31)CCN2CC(=O)N1C[C@H]2CNC[C@H]2C1 (stereo partly drawn) | 8800 | – | – | –
9 | O=C1NCC2c3c(cccc31)CCN2CC(=O)N1CCn2c(nnc2C(F)(F)F)C1 (stereo not drawn) | > 10000 | – | – | –
10 | O=C1NCC2c3c(cccc31)CCN2C(=O)c1cc(Cc2n[nH]c(=O)c3c2CCCC3)ccc1F (stereo not drawn) | 1.8 | > 10000 | 114 | Ratio [12]: 2
11 | O=C(c1cc(Cc2n[nH]c(=O)c3ccccc23)ccc1F)N1CCc2cccc3c2C1CNC3 (stereo not drawn) | 156 | > 10000 | > 10000 | –
12 | O=C1NCC2c3c(cccc31)CCN2C(=O)c1cc(Cc2n[nH]c(=O)c3ccccc23)ccc1F (stereo not drawn) | 0.31 | > 10000 | 96 | IC50 (PARP 1, 2 and 3): 66.1 nM; Ratio CC50/IC50 [17]: 300; Tmax [4]: 25.2 min; Ratio [5]: 2; fold change (FC) (SK-OV-3 [6]): 10.6; AUC(0-inf) [18]: 1820 ng·h/mL; CC50 [8]: 23.3 nM; Cmax [9]: 722 ng/mL; fold change (FC) (SK-OV-3 [10]): 9.3; inhibition at 5 µM (hERG (KCNH2)): 17%; Vd [11]: 4.27 L/kg; clearance [19]: 38 mL/min/kg; bioavailability [20]: 21%; inhibition [15]: Active; half-life [16]: 104 min
13 | O=C1CC2c3c(cccc3N1)CCN2C(=O)c1cc(Cc2n[nH]c(=O)c3ccccc23)ccc1F (stereo not drawn) | 387 | > 10000 | > 10000 | –
14 | O=C(CCN1CCc2cccc3c2C1CNC3=O)NCC(=O)N1CCN(c2ncccn2)CC1 (stereo not drawn) | 8520 | – | – | –
15 | O=C(N[C@@H]1C[C@@H](O)c2ccccc21)c1cc(Cc2n[nH]c(=O)c3ccccc23)ccc1F (relative stereo) | 0.57 | 4260 | 2270 | CC50 [8]: 775 nM
16 | O=C(NCC(=O)N1CCc2cccc3c2C1CNC3=O)c1cc(Cc2n[nH]c(=O)c3ccccc23)ccc1F (stereo not drawn) | 33 | > 10000 | > 1000 | –
17 | O=C(c1cc(Cc2n[nH]c(=O)c3ccccc23)ccc1F)N1CCN(C(=O)C2CC2)CC1 [OLAPARIB] | – | > 10000 | 201 | fold change (FC) (SK-OV-3 [6]): 10.4; CC50 [8]: 43.2 nM; fold change (FC) (SK-OV-3 [10]): 9.6
18 | O=C(c1cc(Cc2n[nH]c(=O)c3ccccc23)ccc1F)N1CCc2cccc3c2C1CC3F (stereo not drawn) | 0.56 | > 10000 | > 10000 | CC50 [8]: 4300 nM

Row | SMILES | IC50 [1] [nM] | CC50 [2] [nM] | CC50 [3] [nM] | further results
19 | O=C(c1cc(Cc2n[nH]c(=O)c3ccccc23)ccc1F)N1CCc2cccc3c2C1CC3O (stereo not drawn) | 86.2 | > 10000 | > 10000 | –
20 | O=C(CCN1CCc2cccc3c2C1CNC3=O)NCC(=O)N1CC=C(c2ccc(F)cc2)CC1 (stereo not drawn) | 1100 | – | – | –
21 | O=C1NCC2c3c(cccc31)CCN2CC(=O)N1CC2CCCNC2C1 (stereo not drawn) | 9350 | – | – | –
22 | O=C(c1cc(Cc2n[nH]c(=O)c3ccccc23)ccc1F)N1Cc2cccc3c2C(C1)NCC3 (stereo not drawn) | 1.39 | > 10000 | 630 | CC50 [8]: 556 nM
23 | COc1ccc(N2CCN(C(=O)CNC(=O)CCCN3CCc4cccc5c4C3CNC5=O)CC2)cc1 (stereo not drawn) | 8890 | – | – | –
24 | O=C1NCC2c3c(cccc31)CCN2C(=O)C1CCCN1C(=O)c1cc(Cc2n[nH]c(=O)c3ccccc23)ccc1F (stereo not drawn) | 45 | > 10000 | > 1000 | –
25 | O=C(CN1CCc2cccc3c2C1CNC3=O)N[C@@H](Cc1ccccc1)C(=O)N1CC=C(c2ccc(F)cc2)CC1 (stereo partly drawn) | 490 | – | – | –
26 | O=C(CN1CCc2cccc3c2C1CNC3=O)N[C@H](Cc1ccccc1)C(=O)N1CC=C(c2ccc(F)cc2)CC1 (stereo partly drawn) | > 10000 | – | – | –
27 | NC1CC2c3c(cccc31)CCN2C(=O)c1cc(Cc2n[nH]c(=O)c3ccccc23)ccc1F (stereo not drawn) | 76.6 | > 10000 | > 10000 | –
28 | CN(C(=O)c1cc(Cc2n[nH]c(=O)c3ccccc23)ccc1F)C1CC(=O)c2ccccc21 (stereo not drawn) | 11.2 | > 10000 | 4680 | –
29 | O=C(CCN1CCc2cccc3c2C1CNC3=O)NCC(=O)N1CCN(c2ccccc2F)CC1 (stereo not drawn) | 8960 | – | – | –
30 | O=C1NCC2c3c(cccc31)CCN2C(=O)C1CCN(C(=O)c2cc(Cc3n[nH]c(=O)c4ccccc34)ccc2F)CC1 (stereo not drawn) | 1.9 | > 10000 | > 1000 | CC50 [8]: 344 nM
31 | O=C1NCC2c3c(cccc31)CCN2CC(=O)N1CCC2CNCC21 (stereo not drawn) | 9380 | – | – | –
32 | COc1ccc(N2CCN(C(=O)CNC(=O)CCN3CCc4cccc5c4C3CNC5=O)CC2)cc1 (stereo not drawn) | 8720 | – | – | –
33 | O=C(NC1CNC(=O)c2ccccc21)c1cccc(Cc2n[nH]c(=O)c3ccccc23)c1 (stereo not drawn) | 146 | > 10000 | > 10000 | –
34 | O=C(NC1CC(=O)c2ccccc21)c1cc(Cc2n[nH]c(=O)c3ccccc23)ccc1F (stereo not drawn) | 83.9 | > 10000 | > 10000 | –
35 | Cc1cc(Cc2ccc(F)c(C(=O)N3CCc4cccc5c4C3CNC5=O)c2)n[nH]c1=O (stereo not drawn) | 210 | – | – | –
